From PubChem BioAssay
Sampled rows, rich in hits. Any-hit rate of the full collection: about 3.6%.
DNA FID counter – fluorescent intercalator displacement, NS3 helicase counter-screen | 290,000 compounds, 0.17% hits | AID 1845 | DNA fluorescent intercalator displacement, fluorescence | inhibition, % at 7.9 µM; in the data active means inhibition above about 37%;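 further: 0% = vehicle and 100% = reference compound; higher means more ethidium bromide displaced from hairpin DNA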
FGF22 binding – shifts melting point of recombinant human FGF22. Q9HCT0. recombinant FGF22 thermal shift, SYPRO orange fluorescence; percent of sucrose octasulfate shift, DMSO zero. activity (Tm shift, normalised), % at 9.99 µM. 340,000 compounds, 1.5% hits;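 active means mean Tm shift, scaled 0 neutral to 100 positive control, at about 1.3% or above, every replicate too, limit read from the data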
Target sequence (Q9HCT0 whole entry, looked up): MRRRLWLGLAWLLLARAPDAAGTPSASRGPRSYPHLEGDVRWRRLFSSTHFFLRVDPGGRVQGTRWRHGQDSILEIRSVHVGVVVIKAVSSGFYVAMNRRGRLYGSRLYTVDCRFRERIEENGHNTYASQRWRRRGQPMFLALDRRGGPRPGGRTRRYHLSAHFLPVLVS
EBNA-1 inh – blocks EBNA-1 binding to DNA | EBNA-1 DNA binding, fluorescence polarization | inhibition, % at 14.8 µM | 300,000 compounds, 0.34% hits; in the data active means inhibition above about 28%
ZTA DNA inh – counter-screen for EBNA-1 inhibitors: inhibitors of Epstein-Barr virus ZTA; inhibition, % at 11 µM; ZTA-DNA binding, fluorescence polarization; 320,000 compounds, 0.15% hits; P03206; in the data active means inhibition above about 33%
Target sequence (P03206 whole entry, looked up): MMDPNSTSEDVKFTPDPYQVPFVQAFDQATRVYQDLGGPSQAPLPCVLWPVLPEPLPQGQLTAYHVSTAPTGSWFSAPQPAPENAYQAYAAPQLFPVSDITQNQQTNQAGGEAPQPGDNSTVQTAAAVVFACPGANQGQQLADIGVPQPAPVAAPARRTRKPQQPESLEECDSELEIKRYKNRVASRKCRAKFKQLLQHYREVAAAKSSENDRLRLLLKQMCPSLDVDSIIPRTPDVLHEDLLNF
GRIN3A LBD mod – modulators (binders) of human NR3A ligand-binding domain; AID 1259313; 340,000 compounds, 2.5% hits; NR3A LBD differential scanning fluorimetry, Tm shift; 0% = protein alone, 100% = glycine-bound protein; Tm shift relative to glycine control, % at 25 µM;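 active means melting temperature shift of at least 10% of the positive control shift, at one fixed dose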
NS3 helicase inh – inhibitors of Hepatitis C virus NS3 helicase; NS3 helicase DNA unwinding, Cy5 molecular beacon fluorescence; 290,000 compounds, 0.56% hits; inhibition, % at 10.9 µM;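 active means inhibition above the mean of all tested compounds plus 3 SD, set per campaign, cut at about 35% in these data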;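 further: 0% = DMSO wells and 100% = thioflavine S control wells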
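Test system: hepatitis C virus NS3 helicase domain fragment enzyme. Also added: annealed dual-labelled DNA beacon duplex, ATP-started. Timing: 60 min unwinding reaction at 25 °C after ATP addition. Technique: Cy5 fluorescence. Measure: % inhibition of unwinding.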
* = called active by the depositor; x = no result given.

SMILES	DNA FID counter	FGF22 binding	EBNA-1 inh	ZTA DNA inh	GRIN3A LBD mod	NS3 helicase inh
O=C(COc1ccc(/C=N/NC(=O)c2ccncc2)cc1)Nc1ccccc1	-30.3	0.3	7.7	-11.8	10.9*	-4.0
O/C(=C\c1ccc2ccccc2n1)c1ccc(O)cc1O	-17.1	0.0	0.5	2.2	34.8*	-0.5
O=[N+]([O-])c1ccc(O)c(-c2nc(-c3ccccc3)c(-c3cccs3)[nH]2)c1	19.6	x	-1.6	1.9	29.8*	7.2
CN1C(=O)c2cc(NC(=O)c3cnccn3)ccc2OC[C@H]2O[C@H](CC(=O)O)CC[C@H]21	x	-0.1	x	x	x	x
CCN1CCc2c(sc(NC(=O)Nc3ccc(Cl)c(Cl)c3)c2C(N)=O)C1	8.4	-0.4	6.4	6.1	17.6*	-77.0
O=C(Nc1ccccc1-c1ccccc1)c1cccc(C(F)(F)F)c1	-7.5	x	1.0	2.0	17.8*	-3.0
COc1ccc(CN(C)C[C@@H]2Oc3ccc(NC(=O)C4CCCCC4)cc3C(=O)N([C@@H](C)CO)C[C@@H]2C)cc1	x	-0.8	x	x	x	x
Oc1ccc(Cl)cc1Cc1cc(Cl)ccc1O	2.6	0.4	-8.1	-15.5	17.2*	6.8
Clc1cccc2sc(N3CCN(c4ccccc4)CC3)nc12	0.5	0.0	-1.2	-0.8	18.4*	3.2
CN(C)CC(=O)N1[C@H](CO)[C@H](c2ccccc2-c2cccc(C(=O)N(C)C)c2)[C@@H]1C#N	x	-0.1	x	x	x	x
CC(C)NC(=O)Nc1cccc2c1O[C@@H](CN(C)Cc1ccc(-c3ccccc3)cc1)[C@@H](C)CN([C@@H](C)CO)C2=O	x	0.2	x	x	x	x
CCNC1(C(N)=O)CCN(Cc2ccccc2)CC1	x	0.3	x	x	-0.8	x
COc1ccc(C(=O)Nc2ccc(-c3cn4ccsc4n3)cc2)cc1S(=O)(=O)N1CCOCC1	-13.8	x	1.7	12.3	26.6*	-3.3
Cc1ccn(CCSCC(=O)O)n1	3.5	x	-4.2	-13.3	-1.7	-3.2
Cc1noc(C)c1NC(=O)N[C@H]1CC[C@@H](CCNC(=O)C2CC2)O[C@H]1CO	x	0.0	x	x	x	x
CCOc1ccc(C(=O)CC(=O)C(=O)NCCc2ccc(OC)c(OC)c2)cc1	-21.6	0.0	5.0	-5.1	24.5*	5.7
Cc1ccc(OCC(=O)N(Cc2ccc(N(C)C)cc2)C2CCS(=O)(=O)C2)cc1 (stereo unspecified)	-22.8	x	1.3	7.3	17.2*	1.8
COc1ccc(/C=N/Nc2nonc2N)cc1	2.0	x	2.3	4.0	17.3*	-0.9
COc1ccc2c3c(n(C)c2c1)[C@@H](CO)N(CC1CCCC1)CC31CCN(C(=O)Nc2ccccc2)CC1	x	-0.3	x	x	x	x
CCCNC(=O)N1[C@@H]2CNC[C@H]1C2c1ccc(-c2ccc(C)cc2)cc1 (stereo partly specified)	x	0.0	x	x	x	x
O=C(Nc1ccc(NC(=O)c2cccs2)cn1)c1ccccc1	-11.3	43.2*	1.2	-14.1	13.6*	-15.2
CCCCCCCCNC(=O)c1cccnc1SCC(=O)Nc1ccccc1OC	-3.4	38.6*	6.6	11.1	-8.7	0.8
CCCCN1CC(COCc2ccccc2)Oc2cccc(Oc3ccc(F)cc3)c2S1(=O)=O (stereo unspecified)	x	0.6	x	x	12.7*	x
CO[C@H]1CN(C)C(=O)c2ccc(NC(C)=O)cc2OC[C@@H](C)N(C(=O)c2cccnc2)C[C@@H]1C	x	0.2	x	x	x	x
CC(=O)Nc1ccc(SC[C@H](CC(C)C)N2CCN(CC(C)C)CCC2=O)cc1	x	0.0	1.5	-5.6	12.9*	x
SMILES	DNA FID counter	FGF22 binding	EBNA-1 inh	ZTA DNA inh	GRIN3A LBD mod	NS3 helicase inh
COc1c(OC(C)=O)ccc(/C=N\NC(=O)c2ccc(Br)cc2)c1[N+](=O)[O-]	1.2	45.3*	-2.1	-2.8	-8.5	5.5
CO[C@@H]1CN(C)C(=O)c2ccc(NC(C)=O)cc2OC[C@H](C)N(Cc2cc(F)ccc2F)C[C@H]1C	x	-0.3	x	x	x	x
C[C@H](CO)N1C[C@H](C)[C@H](CN(C)C(=O)Nc2ccccc2)Oc2ncc(C3=CCCC3)cc2C1=O	x	0.0	x	x	x	x
CSc1ccc(C=NNc2ccc(S(=O)(=O)Nc3ccccc3C(=O)O)cc2[N+](=O)[O-])cc1	x	0.3	x	x	8.8	x
COc1ccc(OC)c(S(=O)(=O)NCCO)c1	8.4	x	2.7	-2.9	0.7	1.6
O=C(CCl)Nc1ccccc1C(=O)NCc1ccccc1	1.0	43.0*	9.6	0.5	0.5	2.5
CC(=O)N(C)C[C@H]1[C@H](c2ccc(-c3ccc(F)cc3)cc2)[C@@H](CO)N1C(C)=O	x	-0.7	x	x	x	x
O=c1oc(-c2cccs2)nc2ccc(Br)cc12	-9.3	x	0.9	1.4	0.8	12.2
CCc1ccc(S(=O)(=O)ON2C(=O)c3ccccc3C2=O)cc1	-0.3	0.2	x	x	16.2*	7.6
O=C(COC(=O)CCC(=O)c1cccs1)Nc1ccc(S(=O)(=O)N2CCOCC2)cc1	-7.5	x	2.7	13.9	14.6*	-2.5
C[C@H]1CN([C@@H](C)CO)C(=O)c2cccc(NC(=O)Nc3ccc(C(F)(F)F)cc3)c2O[C@@H]1CN(C)C(=O)Nc1ccc(F)cc1	x	-1.3	x	x	20.6*	x
COc1ccc(OC)c(NC(=O)C2(C)CCN2C(C)C)c1 (stereo unspecified)	x	0.4	x	x	x	x
CO[C@@H]1CN(C)C(=O)c2cc(NC(=O)Nc3c(C)noc3C)ccc2OC[C@@H](C)N(CC2CC2)C[C@H]1C	x	0.2	x	x	x	x
COC(=O)c1ccc(NC(=O)C(=O)N2CCN(C(=S)Nc3ccc(C)cc3)CC2)cc1	-5.1	1.1	2.8	-1.9	11.1*	11.0
COc1cccc(CN(C)C(=O)/C=C/c2ccc(S(=O)(=O)N3CCCCCC3)cc2)c1	-31.5	-0.2	-2.8	-8.1	24.4*	-25.9
Cc1ccc(NCCC(=O)c2cccs2)cc1	3.5	-0.3	0.1	12.8	13.1*	-2.4
O=C(Nc1ccc(Cl)cc1)Nc1cccnc1	3.9	1.3	-4.3	-13.5	12.7*	0.8
CCOc1ccc2c(c1)[N+](C)(C)C(C)(C)C=C2C	1.8	x	-2.7	2.1	-0.2	11.9
O=C(O)COc1ccc(NC(=O)c2cccs2)cc1	-0.1	0.4	3.5	-9.1	-0.8	3.7
CC(C)C#Cc1ccc2c(c1)O[C@@H](CN(C)CC1CC1)[C@@H](C)CN([C@@H](C)CO)S2(=O)=O	x	-0.1	x	x	x	x
Cc1ccc(C)n1-c1ccc(C(=O)Nc2ccccc2)cc1	-4.8	43.4*	4.4	0.0	3.2	11.9
O=S(=O)(c1cccc2ccccc12)N1CCCCC1	-11.7	-0.1	x	x	2.1	-11.1
CC(=O)c1ccc(NC(=S)NCCc2cccc(Cl)c2)cc1	-10.2	0.3	10.4	15.1	25.7*	-4.3
N#C/C(=C\c1ccc(C(=O)O)cc1)c1ccccn1	-3.3	0.2	8.2	20.0	-0.2	3.4
